The subject of one data set is MCF-10A. Nature of the data set: Cytotoxicity in human MCF10A cells at 2 uM measured every 24 hrs for 3 days by hemocytometry. It is filed as cell-based. Conditions: 72 h. In outline: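 MCF10A breast epithelial cells grown at 37°C in 5% CO2 and seeded at 2.0 × 10^5 per well. They were exposed to compound at 2 µM and harvested every 24 h for 3 days. Viable cells were counted by hemacytometer. Results are mean ± standard deviation, n = 6, compared by Student t-test.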

Data set [1] has as its system Hepacivirus hominis. Nature of the data set: Inhibition of HCV NS3 helicase ATP hydrolysis activity overexpressed in Escherichia coli BL21(DE3) assessed as inhibition of inorganic phosphate release by AM/MG-based colometric analysis in the presence of M13 ssDNA.
The test system of data set [2] is Hepacivirus hominis. Nature of the data set: Inhibition of HCV NS3 helicase overexpressed in Escherichia coli BL21(DE3) assessed as inhibition of DNA unwinding activity at 10 uM by FRET assay.
Data set [3] concerns Severe acute respiratory syndrome-related coronavirus. Nature of the data set: Inhibition of SARS coronavirus nsP13 helicase activity expressed in Escherichia coli Rosetta assessed inhibition of DNA unwinding activity at 10 uM by FRET assay. The gist of the method: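 FRET dsDNA-unwinding assay using fluorescein/TAMRA-labelled duplex. When nsP13 unwinds the duplex, fluorescein emission is unquenched. Compound was added to the unwinding reaction at 10 µM, and fluorescence was read at 535 nm.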

Data set [4] has the same test system. Nature of the data set: Inhibition of SARS coronavirus nsP13 ATP hydrolysis activity expressed in Escherichia coli Rosetta assessed as inhibition of inorganic phosphate release at 10 uM by AM/MG-based colometric analysis in the presence of M13 ssDNA.
A short description of data set [5]: Inhibition of SARS coronavirus nsP13 ATP hydrolysis activity expressed in Escherichia coli Rosetta assessed as inhibition of inorganic phosphate release by AM/MG-based colometric analysis in the presence of M13 ssDNA. Details: species or system Severe acute respiratory syndrome-related coronavirus. The gist of the method: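 ATP hydrolysis was measured colorimetrically as phosphate complex formation with ammonium molybdate/malachite green. Reactions ran with a range of compound concentrations. IC50 was derived from the concentration series.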

The source made the active and inactive calls. How the calls were made is not given here. Some results are limits rather than exact numbers.

Take `O=c1c(O)c(-c2cc(O)c(O)c(O)c2)oc2cc(O)cc(O)c12` [MYRICETIN]: the Activity entry with MCF-10A is given as “Non-toxic”. Also, the inhibition result (with Hepacivirus hominis [1]; in the data set with Hepacivirus hominis [2]; in data set [3]) was “inactive” each time. In data set [4], the inhibition was more than 90%.

As to `O=c1cc(-c2ccc(O)cc2)oc2cc(O)c(O)c(O)c12` [SCUTELLAREIN], the IC50 in data set [5] is 860 nM. Moreover, the Activity entry in the data set with MCF-10A is reported as “Non-toxic”. For the same compound, the inhibition entry (in the data set on Hepacivirus hominis [1]; in the data set with Hepacivirus hominis [2]; in data set [3]) was “inactive” throughout. Further, the inhibition in data set [4] was more than 90%.

Regarding `C[C@H]1O[C@@H](Oc2c(-c3cc(O)c(O)c(O)c3)oc3cc(O)cc(O)c3c2=O)[C@@H](O)[C@@H](O)[C@@H]1O`, the inhibition result (in the data set with Hepacivirus hominis [1]; in the data set on Hepacivirus hominis [2]; in data set [3]) was “inactive” in each case. For the same compound, the inhibition in data set [4] was found to be 20%.

For `O=c1cc(-c2ccc(O)c(-c3c(O)cc(O)c4c(=O)cc(-c5ccc(O)cc5)oc34)c2)oc2cc(O)cc(O)c12`, the inhibition result (with Hepacivirus hominis [1]; in the data set with Hepacivirus hominis [2]; in data set [3]) was “inactive” each time. In data set [4], the inhibition was found to be 20%.

Consider `CC1(C)CC[C@]2(C)CC=C3[C@]4(C)CC[C@H]5C(C)(C)[C@@H](O)CC[C@]5(C)[C@H]4CC[C@@]3(C)[C@@H]2C1`, for which the inhibition result (in the data set on Hepacivirus hominis [1]; in the data set on Hepacivirus hominis [2]; in data set [3]) was “inactive” throughout. The inhibition in data set [4] turned out to be 20%.

As to `CC(C)=CCc1c(O)cc2oc3cc(O)c(O)c(CC=C(C)C)c3c(=O)c2c1O`, the inhibition result (in the data set on Hepacivirus hominis [1]; with Hepacivirus hominis [2]; in data set [3]) was “inactive” each time.

For the compound `O=C(/C=C/c1ccccc1)NCCCCNC(=O)c1ccccc1`, the inhibition entry (in the data set on Hepacivirus hominis [1]; in the data set with Hepacivirus hominis [2]; in data set [3]) was “inactive” in each case.

Take `COc1cc(/C=C/C(=O)CC(=O)/C=C/c2ccc(O)c(OC)c2)ccc1O`: the inhibition result (in the data set on Hepacivirus hominis [1]; in the data set with Hepacivirus hominis [2]; in data set [3]) was “inactive” throughout.

As for `COc1c(O)cc2oc3cc(O)c4c(c3c(=O)c2c1CC=C(C)C)OC(C)(C)CC4`, the inhibition result (with Hepacivirus hominis [1]; in the data set with Hepacivirus hominis [2]; in data set [3]) was “inactive” throughout.

As to `O=c1c(O)c(-c2ccc(O)cc2)oc2cc(O)cc(O)c12`, the inhibition result (in the data set with Hepacivirus hominis [1]; in the data set with Hepacivirus hominis [2]; in data set [3]) was “inactive” each time.

The record behind these values is ChEMBL document CHEMBL2057104, “Identification of myricetin and scutellarein as novel chemical inhibitors of the SARS coronavirus helicase, nsP13” (Bioorg Med Chem Lett, 2012).
